Columns and labels:
[1] = compound: C/C(=C\CC[C@H](C)C(=O)O)[C@H]1CC[C@H](C(=O)O)CC1; assay: Inhibition of human DNA polymerase lambda at 20 uM using nucleotide as substrate
Method in brief: (§1)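 Kinetics on full-length human pol λ at 0, 20, 40 and 60 μM compound, varying either the template-primer poly(dA)/oligo(dT)12-18 or the nucleotide substrate dTTP. Km and Vmax (pmol/h) came from Lineweaver-Burk plots and Ki from Dixon plots.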

[2] = compound: C/C(=C\CC[C@H](C)C(=O)O)[C@H]1CC[C@H](C(=O)O)CC1; assay: Inhibition of human DNA polymerase lambda at 40 uM using nucleotide as substrate; method in brief: as §1
[3] = compound: C/C(=C\CC[C@H](C)C(=O)O)[C@H]1CC[C@H](C(=O)O)CC1; assay: Inhibition of human DNA polymerase lambda at 60 uM using nucleotide as substrate; method in brief: as §1
[4] = compound: C/C(=C\CC[C@H](C)C(=O)O)[C@H]1CC[C@H](C(=O)O)CC1; assay: Inhibition of human DNA polymerase lambda at 60 uM using template primer as as substrate; method in brief: as §1
[5] = compound: C/C(=C\CC[C@H](C)C(=O)O)[C@H]1CC[C@H](C(=O)O)CC1; assay: Inhibition of human DNA polymerase lambda at 40 uM using template primer as as substrate; method in brief: as §1
[6] = compound: C/C(=C\CC[C@H](C)C(=O)O)[C@H]1CC[C@H](C(=O)O)CC1; assay: Inhibition of human DNA polymerase lambda at 20 uM using template primer as substrate; method in brief: as §1

B1: DNA polymerase lambda (Homo sapiens), Q9UGP5 (protein)
chain: MDPRGILKAFPKRQKIHADASSKVLAKIPRREEGEEAEEWLSSLRAHVVRTGIGRARAELFEKQIVQHGGQLCPAQGPGVTHIVVDEGMDYERALRLLRLPQLPPGAQLVKSAWLSLCLQERRLVDVAGFSIFIPSRYLDHPQPSKAEQDASIPPGTHEALLQTALSPPPPPTRPVSPPQKAKEAPNTQAQPISDDEASDGEETQVSAADLEALISGHYPTSLEGDCEPSPAPAVLDKWVCAQPSSQKATNHNLHITEKLEVLAKAYSVQGDKWRALGYAKAINALKSFHKPVTSYQEACSIPGIGKRMAEKIIEILESGHLRKLDHISESVPVLELFSNIWGAGTKTAQMWYQQGFRSLEDIRSQASLTTQQAIGLKHYSDFLERMPREEATEIEQTVQKAAQAFNSGLLCVACGSYRRGKATCGDVDVLITHPDGRSHRGIFSRLLDSLRQEGFLTDDLVSQEENGQQQKYLGVCRLPGPGRRHRRLDIIVVPYSEFACALLYFTGSAHFNRSMRALAKTKGMSLSEHALSTAVVRNTHGCKVGPGRVLPTPTEKDVFRLLGLPYREPAERDW
Vmax [1]: 40 pmol/h
Vmax [2]: 32.3 pmol/h
Vmax [3]: 27 pmol/h
Vmax [4]: 40.8 pmol/h
Vmax [5]: 48.8 pmol/h
Vmax [6]: 62.5 pmol/h
